Laboratory results reported in ChEMBL document CHEMBL1125433, “Exploration of N-phosphonoalkyl-, N-phosphonoalkenyl-, and N-(phosphonoalkyl)phenyl-spaced alpha-amino acids as competitive N-methyl-D-aspartic acid antagonists” (J Med Chem, 1992).

How the values were obtained:
Glutamate NMDA receptor [1] = assay: Inhibitory activity evaluated by its ability to displace [3H]CPP from rat cortical membrane N-methyl-D-aspartate glutamate receptor at 10E-5 concentration of the compound
How it was run: (§1)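 Crude synaptic membranes from whole brain minus cerebellum and brainstem of male Long-Evans rats, treated with 0.01% Triton X-100 at 37 °C for 30 min and washed. Membranes (200-400 µg protein/mL) were incubated with 10 nM [3H]CPP in 50 mM Tris-HCl pH 7.6 for 15 min at 23 °C in triplicate. Bound ligand was separated by centrifugation and counted by liquid scintillation. Inhibition of specific binding was calculated as ((T−S)/T)×100.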

Glutamate NMDA receptor [2] = assay: Inhibitory activity evaluated by its ability to displace [3H]CPP from rat cortical membrane receptor at 10E-5 concentration of the compound; how it was run: as §1
Rattus norvegicus = organism: Rattus norvegicus; assay: In vitro antagonist activity by its ability to inhibit glutamate-induced accumulation of [45Ca2+]- in cultured rat cortical neurons.; assay type: functional
How it was run: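 Cortical neurons came from E18 Sprague-Dawley rat fetuses and were used 14-16 days after plating. Cells were held in Mg-free HBSS with 1.4 mM CaCl2, pH 7.4, at 37 °C and 5% CO2. They were exposed for 30 min to 100 µM L-glutamate (final) plus 45Ca2+ (2 µCi/mL) with test agent, then washed with saline, lysed in water and beta-counted. Baseline uptake without glutamate was subtracted. IC50 came from at least four half-log concentrations, with at least six replicates each.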

[3] = molecular target: T1, Glutamate NMDA receptor (Rattus norvegicus) (UniProt P35439+Q00959+Q00960+Q00961+Q62645+Q8VHN2+Q9R1M7); assay: Displacement of [3H]CPP from N-methyl-D-aspartate glutamate receptor of rat cortical membranes; assay type: cell membranes; design: concentration or dose not given beside the values; conditions: Membrane, concentration not given here
How it was run: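 Membranes were crude synaptic membranes from whole brain, minus cerebellum and brainstem, of male Long-Evans rats. They were treated with 0.01% Triton X-100 (37 °C, 30 min) and washed in 50 mM Tris-HCl pH 7.6. Membranes (200-400 µg protein/mL) were incubated with 10 nM [3H]CPP for 15 min at 23 °C, in triplicate. Bound ligand was separated by centrifugation and counted by scintillation. IC50 was fitted by nonlinear least squares from four or more concentrations.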

[4] = molecular target: T1, Glutamate NMDA receptor (Rattus norvegicus); assay: Inhibitory activity evaluated by its ability to displace [3H]CPP from NMDA receptor in rat cortical membranes at 10E-4 concentration of the compound; assay type: cell membranes
How it was run: (§2)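 Rat forebrain crude synaptic membranes were pretreated with Triton X-100 and washed in 50 mM Tris-HCl pH 7.6. Membranes (200-400 µg protein/mL) were incubated with 10 nM [3H]CPP and test agent for 15 min at 23 °C, in triplicate. Pellets were collected by centrifugation and counted. Percent inhibition = (T−S)/T×100, where T and S are specific binding without and with test agent.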

Glutamate NMDA receptor [5] = assay: Inhibitory activity evaluated by its ability to displace [3H]CPP from N-methyl-D-aspartate glutamate receptor in rat cortical membranes at 10E-4 concentration of the compound; assay type: cell membranes; how it was run: as §2
Glutamate NMDA receptor [6] = assay: Inhibitory activity evaluated by its ability to displace [3H]CPP from N-methyl-D-aspartate glutamate receptor in rat cortical membranes at 10E-5 concentration of the compound; assay type: cell membranes; how it was run: as §2

SMILES	IC50 (Rattus norvegicus)	inhibition [3]	also measured
CC(NC/C=C\CP(=O)(O)O)C(=O)O (stereo unspecified)	–	–	IC50 (Glutamate NMDA receptor [1]): 42.4 µM
O=C(O)CNCc1ccc(CP(=O)(O)O)cc1	59 µM	–	IC50 (Glutamate NMDA receptor [2]): 2.3 µM
CC(NCc1cccc(CP(=O)(O)O)c1)C(=O)O (stereo unspecified)	–	31%	–
O=C(O)CNCc1cccc(P(=O)(O)O)c1	–	–	inhibition [4]: 21%
O=C(O)CNc1ccccc1C(=O)O	> 250 µM	–	–
NC(CCCCCP(=O)(O)O)C(=O)O (stereo unspecified) [AP-7]	30 µM	–	–
O=C(O)CNCC/C=C\P(=O)(O)O	36 µM	–	IC50 (Glutamate NMDA receptor [1]): 2.25 µM
O=C(O)CNc1ccccc1P(=O)(O)O	–	27%	–
O=C(O)CNCCCP(=O)(O)O	–	3%	–
CC(C)C(NCc1cccc(CP(=O)(O)O)c1)C(=O)O (stereo unspecified)	–	0%	–
O=C(O)CNCCc1cccc(CP(=O)(O)O)c1	144 µM	–	IC50 (Glutamate NMDA receptor [5]): 13.7 µM
O=C(O)CNc1cccc(CCP(=O)(O)O)c1	–	0%	–
O=C(O)CNCc1cccc(CP(=O)(O)O)c1	40 µM	–	IC50 (Glutamate NMDA receptor [2]): 2.4 µM
N/C(=N\CC(=O)O)c1cccc(CP(=O)(O)O)c1	137 µM	–	IC50 (Glutamate NMDA receptor [6]): 18 µM
O=C(O)CNc1cccc(CCCP(=O)(O)O)c1	–	5%	–
CC(NCc1ccccc1CP(=O)(O)O)C(=O)O (stereo unspecified)	–	4%	–
O=C(O)CNc1cccc(/C=C/CP(=O)(O)O)c1	–	13%	–
O=C(O)CNC/C=C/CP(=O)(O)O	16.7 µM	–	IC50 (Glutamate NMDA receptor [2]): 1 µM
O=C(O)CNCCSCP(=O)(O)O	–	60%	–
NC(CCCP(=O)(O)O)C(=O)O (stereo unspecified)	6.1 µM	–	–
O=C(O)CNc1ccccc1CCP(=O)(O)O	–	–	inhibition [4]: 0%
O=C(O)CNCCP(=O)(O)O	–	14%	–
O=C(O)CNCC[S+]([O-])CP(=O)(O)O (stereo unspecified)	–	4%	–
O=C(O)CNCc1ccccc1CP(=O)(O)O	–	–	inhibition [4]: 21%
O=C(O)C1CN(CP(=O)(O)O)CCN1 (stereo unspecified)	5.2 µM	–	IC50 (Glutamate NMDA receptor [2]): 0.065 µM
O=C(O)CNCCCCP(=O)(O)O	–	17%	–
O=C(O)C1CN(CCCP(=O)(O)O)CCN1 (stereo unspecified)	2.4 µM	–	–
O=C(O)CNc1ccccc1/C=C/P(=O)(O)O	–	9%	–
O=C(O)CNc1ccccc1CP(=O)(O)O	–	48%	–
